pIC50: −log10 of the molar value.
Experiments:
HeLa [1] = experiment: Inhibitory concentration against human immunodeficiency virus type 1 (with K103N/G190A resistant mutation) was determined in HeLa-CD4 MAGI assay; format: functional, cell-based
Outline: (§1)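 Tested against a panel of recombinant, isogenic HIV-1 viruses, wild type and NNRTI-resistant strains carrying engineered single or double RT mutations. The readout was IC50.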

HeLa [2] = experiment: Inhibitory concentration against human immunodeficiency virus type 1 (with Y188C resistant mutation) was determined in HeLa-CD4 MAGI assay; format: functional, cell-based; outline: as §1
MT4 [3] = experiment: Inhibitory concentration against nevirapine resistant strain (with Y181C mutation in HIV-1 RT gene) of human immunodeficiency virus type 1 was determined by MT-4 assay; format: functional, cell-based
HeLa [4] = experiment: Inhibitory concentration against human immunodeficiency virus type 1 (with K103N/Y181C resistant mutation) was determined in HeLa-CD4 MAGI assay; format: functional, cell-based; outline: as §1
HeLa [5] = experiment: Inhibitory concentration against human immunodeficiency virus type 1 (with G190A resistant mutation) was determined in HeLa-CD4 MAGI assay; format: functional, cell-based; outline: as §1
HeLa [6] = experiment: Inhibitory concentration against human immunodeficiency virus type 1 (with Y181C resistant mutation) was determined in HeLa-CD4 MAGI assay; format: functional, cell-based; outline: as §1
[7] = system: Human immunodeficiency virus 1; experiment: Inhibitory concentration against wild type human immunodeficiency virus type 1 was determined by recombinant virus assay; format: functional, organism-based
Outline: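 Isogenic recombinant HIV-1 carrying wild-type RT, tested in parallel with a panel of NNRTI-resistant RT mutants built on the same background; activity reported as IC50.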

HeLa [8] = experiment: Inhibitory concentration against human immunodeficiency virus type 1 (with K103N resistant mutation) was determined in HeLa-CD4 MAGI assay; format: functional, cell-based; outline: as §1
MT4 [9] = experiment: Inhibitory concentration against wild type human immunodeficiency virus type 1 was determined by MT-4 assay; format: functional, cell-based
HeLa [10] = experiment: Inhibitory concentration against human immunodeficiency virus type 1 (with K103N/V108I resistant mutation) was determined in HeLa-CD4 MAGI assay; format: functional, cell-based; outline: as §1
HeLa [11] = experiment: Inhibitory concentration against human immunodeficiency virus type 1 (with V106A/Y181C resistant mutation) was determined in HeLa-CD4 MAGI assay; format: functional, cell-based; outline: as §1
HeLa [12] = experiment: Inhibitory concentration against human immunodeficiency virus type 1 (with V108I/Y181C resistant mutation) was determined in HeLa-CD4 MAGI assay; format: functional, cell-based; outline: as §1
HeLa [13] = experiment: Inhibitory concentration against human immunodeficiency virus type 1 (with V106A resistant mutation) was determined in HeLa-CD4 MAGI assay; format: functional, cell-based; outline: as §1
MT4 [14] = experiment: Ratio of cytotoxic concentration to that of inhibitory concentration as selectivity index was determined by MT-4 assay; format: functional, Homo sapiens
Outline: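 Index is the IC50 in uninfected MT4 cells divided by the antiviral IC50 in MT4 cells infected with wild-type HIV-1 or the nevirapine-resistant strain carrying RT mutation Y181C.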

HeLa [15] = experiment: Inhibitory concentration against human immunodeficiency virus type 1 (with V108I resistant mutation) was determined in HeLa-CD4 MAGI assay; format: functional, cell-based; outline: as §1

Structure (SMILES) | pIC50 (HeLa [1]) | pIC50 (HeLa [2]) | pIC50 (MT4 [3]) | pIC50 (HeLa [4]) | pIC50 (HeLa [5]) | pIC50 (HeLa [6]) | pIC50 [7] | pIC50 (HeLa [8]) | pIC50 (MT4 [9]) | pIC50 (HeLa [10]) | pIC50 (HeLa [11]) | pIC50 (HeLa [12]) | pIC50 (HeLa [13]) | Ratio (MT4 [14]) | pIC50 (HeLa [15])
CCCc1c(O)nc2cc(OC)ccc2c1OCC1CCC1 | < 5.70 | < 5.70 | < 5.10 | < 5.70 | < 5.70 | < 5.70 | < 5.70 | < 5.70 | < 5.10 | < 5.70 | < 5.70 | < 5.70 | < 5.70 | >8000 | < 5.70
CCCc1c(O)nc2ccc(OC(F)(F)F)cc2c1OC1CCCC1 | < 5.70 | 6.44 | 5.60 | < 5.70 | 7.33 | 6.00 | 6.57 | < 5.70 | 6.42 | < 5.70 | < 5.70 | < 5.70 | < 5.70 | >40000 | 6.52
CCCc1c(O)nc2ccc(Cl)cc2c1OC#CC1CC1 | 6.52 | 7.15 | 6.92 | 5.74 | 7.82 | 7.04 | 7.42 | < 5.70 | 6.96 | 5.85 | 6.92 | 6.64 | 6.66 | >8000 | 7.22
CCCc1c(O)nc2ccc(Cl)cc2c1OC1CCC1 | < 5.70 | 6.54 | 5.60 | < 5.70 | 6.66 | 5.77 | 6.52 | < 5.70 | 6.33 | < 5.70 | < 5.70 | < 5.70 | < 5.70 | >8000 | 6.16
CCCc1c(O)nc2ccc(C#N)cc2c1OC1CCCC1 | < 5.70 | 7.28 | 5.70 | < 5.70 | 9.00 | 5.77 | 7.19 | < 5.70 | 6.92 | < 5.70 | < 5.70 | < 5.70 | 5.89 | >40000 | 6.62
CCCc1c(O)nc2ccc(Cl)cc2c1OCC1CCCCC1 | < 5.70 | 7.64 | 5.89 | < 5.70 | 6.59 | 6.16 | 5.92 | < 5.70 | 5.29 | < 5.70 | < 5.70 | 6.00 | < 5.70 | >40000 | < 5.70
CCc1c(O)nc2ccc(Cl)cc2c1OC1CCCC1 | 6.19 | 7.27 | 5.99 | < 5.70 | 7.92 | 8.22 | 7.14 | < 5.70 | 7.11 | < 5.70 | ~6.00 | 6.11 | < 5.70 | >40000 | 6.59
CCC(C)C#COc1c(C(C)C)c(O)nc2ccc(F)cc12 (stereo unspecified) | 6.64 | 7.68 | 7.49 | 6.19 | 7.68 | 7.08 | 7.55 | 6.27 | 7.77 | < 5.70 | 6.89 | 6.85 | 6.38 | >6500 | 6.96
CCC(C)c1c(O)nc2ccc(Cl)cc2c1OC1CCCC1 (stereo unspecified) | < 5.70 | 6.17 | 6.54 | < 5.70 | ~5.70 | 6.49 | 8.03 | 6.01 | 8.05 | < 5.70 | ~5.70 | < 5.70 | < 5.70 | >40000 | 5.96
CC(C)c1c(OC2CCCCC2)c2cc(Cl)ccc2[nH]c1=O | 6.72 | 7.92 | 6.44 | < 5.70 | 7.57 | 5.85 | 7.42 | 6.77 | 7.64 | < 5.70 | 6.37 | ~6.10 | 5.96 | >40000 | 6.96
CC(C)c1c(O)nc2ccc(Cl)cc2c1OCC1CCC1 | 6.25 | 7.49 | 6.64 | < 5.70 | 8.05 | 6.68 | 7.82 | 6.25 | 7.54 | < 5.70 | 5.72 | 6.36 | 6.42 | >500 | 7.10
CC(C)c1c(O)nc2ccc(Cl)cc2c1OC#CC1CC1 | 7.28 | 7.74 | 7.51 | 6.21 | 8.52 | 7.41 | 7.80 | 6.49 | 7.62 | 5.92 | 6.92 | 6.92 | 7.24 | >8000 | 7.44
CC(C)c1c(OC#CC2CC2)c2cc(F)ccc2[nH]c1=O | 7.00 | 7.64 | 7.60 | 6.21 | 8.30 | 7.82 | 8.00 | 6.40 |  | 6.14 | 6.66 | 7.96 | 6.82 | 16000 | 7.59
Cc1c(O)nc2ccc(F)cc2c1OCC1CCC1 | < 5.70 | 6.08 | 5.41 | < 5.70 | 6.60 | < 5.70 | 6.21 | < 5.70 | 6.00 | < 5.70 | < 5.70 | < 5.70 | < 5.70 | >8000 | 5.77
CCCc1c(O)nc2ccc(Cl)cc2c1OCC1CC1 | < 5.70 | 7.05 | 5.08 | < 5.70 | 7.31 | 6.68 | 6.92 | < 5.70 | 5.96 | < 5.70 | < 5.70 | 5.77 | 6.20 | >40000 | 6.70
CCCc1c(O)nc2ccccc2c1OC1CCCC1 | < 5.70 | 6.74 | 5.41 | < 5.70 | 6.57 | 6.20 | 6.46 | < 5.70 | 6.42 | < 5.70 | < 5.70 | < 5.70 | < 5.70 | >40000 | 5.91
CC(C)c1c(O)nc2ccc(F)cc2c1OCC1CCC1 | 6.28 | 7.52 | 6.64 | < 5.70 | 7.80 | 6.55 | 7.31 | 5.77 | 7.59 | < 5.70 | < 5.70 | 6.15 | 5.72 | >500 | 6.36
CCCc1c(O)nc2ccc(F)cc2c1OC1CCCC1 | < 5.70 | 7.38 | 5.89 | < 5.70 | 6.43 | 5.74 | 6.82 | < 5.70 | 6.82 | < 5.70 | < 5.70 | < 5.70 | < 5.70 | >40000 | 6.46
Cc1ccnc2c1NC(=O)c1cccnc1N2C1CC1 [NEVIRAPINE] |  |  |  | < 4.30 | < 5.00 | < 5.00 | 7.05 |  |  |  | < 5.00 | < 5.00 | ~5.00 |  | 
CC(C)Nc1cccnc1N1CCN(C(=O)c2cc3cc(NS(C)(=O)=O)ccc3[nH]2)CC1 [DELAVIRDINE] | 5.10 | 6.91 |  | 5.90 | 7.46 |  | 6.80 | 5.58 |  | 5.47 | 5.00 | 5.00 | 6.06 |  | 7.01
O=C1Nc2ccc(Cl)cc2[C@@](C#CC2CC2)(C(F)(F)F)O1 [EFAVIRENZ] | 6.26 | 9.00 |  | 7.37 | 8.15 | 8.70 |  | 7.64 |  |  | 8.52 | 8.52 | 9.00 |  | 
